# In ChEMBL document CHEMBL4382247, “A novel series of napabucasin derivatives as orally active inhibitors of signal transducer and activator of transcription 3 (STAT3)” (Eur J Med Chem, 2019):
# Columns and labels:
# HepG2 = assay: Antiproliferative activity against human HepG2 cells after 72 hrs by MTT assay; assay type: functional, cell-based; conditions: HepG2, 72 h
# Outline: (§1)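 Cells seeded at 5 × 10^3 per well and cultured 24 h before compound addition at varied concentrations, then grown a further 72 h; 0.5% DMSO as solvent control. MTT (5mg/ml solution) added for 4 h, formazan dissolved in DMSO, absorbance read at 570nm. Each treatment in triplicate; Mean ± SD.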
# CT26 = assay: Antiproliferative activity against mouse CT26 cells after 72 hrs by MTT assay; assay type: functional, cell-based; conditions: CT26, 72 h; outline: as §1
# PC-3 = assay: Antiproliferative activity against human PC3 cells after 72 hrs by MTT assay; assay type: functional, cell-based; conditions: PC-3, 72 h; outline: as §1
# HT-29 = assay: Antiproliferative activity against human HT-29 cells after 72 hrs by MTT assay; assay type: functional, cell-based; conditions: HT-29, 72 h; outline: as §1
# U-251 = assay: Antiproliferative activity against human U251 cells after 72 hrs by MTT assay; assay type: functional, cell-based; conditions: U-251, 72 h; outline: as §1
# [1] = Aqueous solubility of the compound in water at 2 mg after 24 hrs by HPLC analysis; assay type: physicochemical
# Outline: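 Aqueous solubility measured by HPLC against calibration standards at 15–125 µg/mL. Values are the mean of at least three determinations ± SD.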
Structure (SMILES),IC50 (HepG2),IC50 (CT26),IC50 (PC-3),IC50 (HT-29),IC50 (U-251),solubility at 24 h [1]
Cn1cccc1/C=C/C(=O)c1cc2c(o1)C(=O)c1ccccc1C2=O,> 10 µM,2.48 µM,> 10 µM,0.87 µM,1.5 µM,–
O=C1c2ccccc2C(=O)c2oc(C(=O)N3CCC(c4ccc(F)cc4)CC3)cc21,> 10 µM,–,> 10 µM,> 10 µM,> 10 µM,–
O=C(NC12CC3CC(CC(C3)C1)C2)c1cc2c(o1)C(=O)c1ccccc1C2=O,> 10 µM,–,> 10 µM,> 10 µM,> 10 µM,–
O=C1c2ccccc2C(=O)c2oc(C(=O)N3CCCCC3)cc21,> 10 µM,0.95 µM,> 10 µM,1.57 µM,2.16 µM,–
O=C(NCCc1ccccc1)c1cc2c(o1)C(=O)c1ccccc1C2=O,> 10 µM,–,> 10 µM,> 10 µM,> 10 µM,–
O=C(NC1CCCCC1)c1cc2c(o1)C(=O)c1ccccc1C2=O,> 10 µM,–,> 10 µM,> 10 µM,3.02 µM,–
COc1ccc(C2CCN(C(=O)c3cc4c(o3)C(=O)c3ccccc3C4=O)CC2)cc1,> 10 µM,–,9.64 µM,> 10 µM,> 10 µM,–
O=C(/C=C/c1cccs1)c1cc2c(o1)C(=O)c1ccccc1C2=O,> 10 µM,> 10 µM,> 10 µM,1.52 µM,2.2 µM,–
O=C1c2ccccc2C(=O)c2oc(C(=O)N3CCCC3)cc21,> 10 µM,0.58 µM,9.65 µM,1.08 µM,2.18 µM,–
O=C(NCCN1CCCC1)c1cc2c(o1)C(=O)c1ccccc1C2=O,1.75 µM,0.2 µM,4.45 µM,0.3 µM,0.9 µM,–
O=C1c2ccccc2C(=O)c2oc(C(=O)N3CCC(c4cccc(Cl)c4)CC3)cc21,> 10 µM,–,> 10 µM,> 10 µM,> 10 µM,–
O=C1c2ccccc2C(=O)c2oc(C(=O)N3CCN(c4cccc(C(F)(F)F)c4)CC3)cc21,> 10 µM,–,> 10 µM,> 10 µM,> 10 µM,–
O=C(NCCc1ccc(Cl)cc1)c1cc2c(o1)C(=O)c1ccccc1C2=O,> 10 µM,–,> 10 µM,> 10 µM,3.36 µM,–
CC(=O)c1cc2c(o1)C(=O)c1ccccc1C2=O [NAPABUCASIN],6.6 µM,2.5 µM,5.25 µM,1.6 µM,2.6 µM,< 62.5 µM
O=C(NCCN1CCOCC1)c1cc2c(o1)C(=O)c1ccccc1C2=O,> 10 µM,0.05 µM,7.19 µM,0.37 µM,1.63 µM,< 70.6 µM
O=C1c2ccccc2C(=O)c2oc(C(=O)N3CCSCC3)cc21,9.63 µM,1.35 µM,5.83 µM,1.65 µM,3.1 µM,< 76.5 µM
O=C(/C=C/c1ccc(-c2ccccc2)cc1)c1cc2c(o1)C(=O)c1ccccc1C2=O,> 10 µM,> 10 µM,> 10 µM,> 10 µM,> 10 µM,–
O=C(/C=C/c1ccccc1)c1cc2c(o1)C(=O)c1ccccc1C2=O,> 10 µM,> 10 µM,> 10 µM,> 10 µM,> 10 µM,–
COC(=O)CC1CCN(C(=O)c2cc3c(o2)C(=O)c2ccccc2C3=O)CC1,9.66 µM,–,> 10 µM,> 10 µM,5.92 µM,–
O=C1CCN(C(=O)c2cc3c(o2)C(=O)c2ccccc2C3=O)CC1,2.5 µM,0.61 µM,> 10 µM,1.13 µM,0.58 µM,118 µM
CN1CCN(C(=O)c2cc3c(o2)C(=O)c2ccccc2C3=O)CC1,5.27 µM,0.26 µM,4.58 µM,0.39 µM,1.37 µM,337 µM
CC1(C)CCC(NC(=O)c2cc3c(o2)C(=O)c2ccccc2C3=O)CC1,11.2 µM,–,> 10 µM,> 10 µM,2.65 µM,–
COc1ccc(CCNC(=O)c2cc3c(o2)C(=O)c2ccccc2C3=O)cc1,> 10 µM,–,> 10 µM,> 10 µM,6.32 µM,–
O=C1c2ccccc2C(=O)c2oc(C(=O)N3CCOCC3)cc21,7.3 µM,0.57 µM,6.84 µM,0.86 µM,2.19 µM,162 µM
CCN1CCN(C(=O)c2cc3c(o2)C(=O)c2ccccc2C3=O)CC1,> 10 µM,0.59 µM,2.06 µM,0.21 µM,0.87 µM,241 µM
